Compound activity from PubChem.
GalR3 antagonist = blocks the human galanin receptor 3; O60755; HEK293 GalR3-CNG cAMP membrane potential fluorescence; galR3 body fused to GalR1 C-terminus; inhibition, % at 3 µM; 0.44% of 360,000 active; AID 651719;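 active = inhibition above the screen-wide average plus 3 SD, cut at about 13% in these data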;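 also: forskolin and galanin both at EC90 stimulate the cells; cAMP rise reported by CNG channel membrane potential dye signal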
Target sequence (O60755 1-299 limits assumed): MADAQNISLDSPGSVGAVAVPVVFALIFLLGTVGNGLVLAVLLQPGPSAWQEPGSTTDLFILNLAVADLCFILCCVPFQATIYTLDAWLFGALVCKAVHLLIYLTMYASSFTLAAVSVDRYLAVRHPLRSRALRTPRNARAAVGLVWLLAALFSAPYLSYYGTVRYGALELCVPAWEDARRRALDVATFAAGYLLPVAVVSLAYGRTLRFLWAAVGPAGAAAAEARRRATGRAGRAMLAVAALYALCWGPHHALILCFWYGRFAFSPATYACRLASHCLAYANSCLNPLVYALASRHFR
GPR7 antagonist = blocks human GPR7 receptor signaling. GPR7-expressing cells, fluorescence antagonist assay. 1.1% of 290,000 active. inhibition, % at 4.4 µM. AID 1861; in the data active = inhibition above about 16%, passing the limit was not always enough;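 also: cells stimulated with the agonist NPW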
CHO parental Ca = signal in parental CHO cells, OX1R antagonist counter-screen | 0.63% of 330,000 active | parental CHO-K1, ATP-induced calcium, Fluo-8 fluorescence | inhibition, % at 5.6 µM;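 active = inhibition above that plate's mean sample inhibition plus 3 SD, cut at about 26% in these data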
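material = parental CHO cells | also added = ATP as calcium-mobilizing challenge | dosing = single point at 5.6 µM | detection = intracellular calcium via Fluo-8 no-wash fluorescent dye | read-out = % inhibition | benchmarks = low control ATP plus DMSO, high control DMSO only | repeats = one well per compound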
OX1R antag-1 = human HCRTR1 antagonism; O43613; CHO/OX1R cells, Fluo-8 calcium fluorescence, orexin A; inhibition, % at 5 µM; 0.43% of 330,000 active; AID 434989;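 active = inhibition above its plate's threshold, mean inhibition of all tested compounds on the plate plus 3 SD, cut at about 37% in these data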
OX1R antag-2 = blocks the human orexin 1 receptor; O43613; OX1R-expressing cells, FRET antagonist read-out; inhibition, % at 6.6 µM; 1.8% of 330,000 active; in the data active = inhibition mostly above about 38%, no sharp cut-off; inactive = mostly below about 40%
GPR7 antag cf = human GPR7 antagonism, confirmation assay | 52% of 2,400 active | GPR7-expressing cells, calcium fluorescence antagonist mode | inhibition, % at 4.4 µM | shares compounds with GPR7 antagonist | AID 1952; in the data active = inhibition above about 24%;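 also: stimulated with the GPR7 agonist NPW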
MCHR1 antag = antagonizes human MCHR1, a GPR7 antagonist counter-screen; inhibition, % at 4.4 µM; shares compounds with GPR7 antagonist; 62% of 2,400 active; MCHR1-expressing cells, fluorescence antagonist assay; in the data active = inhibition above about 22%
OX1R Ca confirm = OX1R (human) antagonism, confirmed; shares compounds with OX1R antag-1; CHO/OX1R cells, orexin A calcium Fluo-8 fluorescence; inhibition, % at 5 µM; 38% of 1,100 active; in the data active = inhibition above about 29%
CHO Ca counter = counter-screen: parental CHO calcium response change, triplicate; shares compounds with OX1R antag-1; parental CHO-K1, ATP-induced calcium, Fluo-8 fluorescence; inhibition, % at 5.6 µM; 9.3% of 1,100 active;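 active = inhibition above a per-plate limit, the mean inhibition of that plate's test compounds plus 3 SD, cut at about 25% in these data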
Of the large screens only hits and unclear results are named; the others gave an inactive call (follow-up assays come after a bar, where shown). In the library only some 3.1% were active in any assay of this set; here they are far more common.

O=C(c1ccco1)N1CCC(c2nc(-c3ccccc3Cl)no2)CC1	GPR7 antagonist 28 | GPR7 antag cf inactive | MCHR1 antag inactive
CN(Cc1ccccc1)S(=O)(=O)c1ccc(Cl)c(C(=O)N2CCOCC2)c1	none (no result: GPR7 antagonist, CHO parental Ca, OX1R antag-1, OX1R antag-2)
COc1ccc(C(=O)N2CCCCCC2)cc1OC1CCN(C(C)=O)CC1	none
Cc1ccc(NC(=O)COc2ccc(Cl)cc2Cl)cc1S(=O)(=O)N1CCOCC1	none (no result: GPR7 antagonist, CHO parental Ca, OX1R antag-1, OX1R antag-2)
C=C(C)CSc1nnc(-c2cccc(S(=O)(=O)N(C)C)c2)n1-c1cc(OC)ccc1OC	GPR7 antagonist 32 | GPR7 antag cf 35 | MCHR1 antag inactive
O=C(Nc1nc2c(s1)CCc1ccccc1-2)c1cccs1	none
CN(C)c1ccc(N=Nc2ccccc2C(=O)OCC(=O)N(C)C2CCCCC2)cc1	GPR7 antagonist 24.7, CHO parental Ca 55.4 | GPR7 antag cf 30.5 | MCHR1 antag 76.1
Cc1ccc(-c2ocnc2C(=O)N2CCN(C(=O)c3cccs3)CC2)cc1	GPR7 antagonist 28 | GPR7 antag cf inactive | MCHR1 antag inactive
O=C(OCc1ccccc1)N1C=CC2CC1c1c(Cl)cccc12 (stereo not drawn)	none (no result: GPR7 antagonist, CHO parental Ca, OX1R antag-1, OX1R antag-2)
c1ccc2c(c1)OC(CCCN1CCCCC1)c1ccccc1S2 (stereo not drawn)	GPR7 antagonist 24.8 | GPR7 antag cf 32.7 | MCHR1 antag 53.7
CCNC(=O)C1(C)CCN(C(=O)c2cccc3ccccc23)C1 (stereo not drawn)	none (no result: GPR7 antagonist, CHO parental Ca, OX1R antag-1, OX1R antag-2)
Cc1ccc(Cl)cc1N1CCN(C(=O)c2ccc3c(c2)CCN3S(C)(=O)=O)CC1	GPR7 antagonist 28.6 | GPR7 antag cf 25.4 | MCHR1 antag inactive | OX1R Ca confirm inactive | CHO Ca counter inactive
O=[N+]([O-])c1cccnc1Oc1ccc(OCc2ccccc2)cc1	none
O=C(COc1ccc(Br)cc1CNCCc1ccccc1)NCc1ccccc1	GPR7 antagonist 30.9 | GPR7 antag cf 40.1 | MCHR1 antag 53.6
C[C@@H]1COc2cc(N3CCOCC3)ccc2S(=O)(=O)N1	none (no result: GPR7 antagonist, CHO parental Ca, OX1R antag-1, OX1R antag-2)
Cc1cc(C)c[n+](C2=C([O-])c3ccccc3C(=O)/C2=N\S(=O)(=O)c2cccs2)c1	none
COc1ccc(OC(=O)c2cc3cc(Cl)ccc3oc2=O)cc1	GPR7 antagonist 45.9 | GPR7 antag cf inactive | MCHR1 antag inactive
Cc1cc(C(=O)N[C@H](c2ccccc2)[C@@]2(C)C[C@@H]2[C@@H](C)C(=O)Nc2ccc3ccccc3c2)no1	GPR7 antagonist 29.3 | GPR7 antag cf 46.0 | MCHR1 antag 63.6
CCOc1cc2c(cc1O)C(=NOC)CC1C2CCC2(C)C(O)CCC12 (stereo not drawn)	none (no result: GPR7 antagonist, CHO parental Ca, OX1R antag-1, OX1R antag-2)
CCc1nnc(N2CCN(c3ncnc4c3oc3ccccc34)CC2)s1	none (no result: CHO parental Ca, OX1R antag-1, OX1R antag-2)
NC(=O)CCn1nc(-c2ccc(Cl)cc2)c2ccccc2c1=O	none
COC(=O)C1=C(C)N(Cc2ccccc2C(F)(F)F)C(=NCc2ccc(OC)cc2)NC1c1ccc(C(F)(F)F)cc1 (stereo not drawn)	none (no result: GPR7 antagonist, CHO parental Ca, OX1R antag-1, OX1R antag-2)
Cc1ccc(C(=O)CSC2=C(C#N)C(c3ccco3)CC(=O)N2)c(C)c1 (stereo not drawn)	GPR7 antagonist 40.5 | GPR7 antag cf 70.6 | MCHR1 antag 63.7 | OX1R Ca confirm 38.9 | CHO Ca counter inactive
O=C1C2CC=CCC2C(=O)N1c1ccc(NCCc2ccc(O)cc2)c([N+](=O)[O-])c1 (stereo not drawn)	GPR7 antagonist 30.8 | GPR7 antag cf 28.3 | MCHR1 antag 55.3
Cc1c(C(=O)N2CC3(CC(c4cccc(NC(=O)[C@H]5CCC(=O)N5)c4)=NO3)C[C@@H]2C(N)=O)cc([N+](=O)[O-])cc1[N+](=O)[O-] (stereo partly drawn)	none (no result: GPR7 antagonist)
CCOC(=O)/C(=C\C=C1/Sc2ccccc2N1CC)C(C)=O	GPR7 antagonist 27.8 | GPR7 antag cf inactive | MCHR1 antag 36.0 | OX1R Ca confirm 34.5 | CHO Ca counter 34.9
Cc1cccc2cc3c(nc12)SC(=NCC1CCCO1)N(Cc1ccco1)C3 (stereo not drawn)	GPR7 antagonist 22.5 (no result: GalR3 antagonist) | GPR7 antag cf inactive | MCHR1 antag 60.2
CCOC(=O)C1CCN(c2nc(-c3ccccc3)nc3c2oc2ccccc23)CC1	none
